Key:
[1] = system: apoptosis; experiment: Annexin V flow cytometry; assay type: cell-based; conditions: 100 μM, 48 hr
Summary of the method: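 Cells exposed to 100 μM test compound or vehicle for 48 hr, then harvested and stained with APC-conjugated annexin V following the kit protocol before flow cytometry.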

[2] = system: HeLa control cells expressing GFP and not LIN28; experiment: let-7-sensitive dual luciferase reporter assay, GFP control cells; assay type: cell-based, human; conditions: up to 100 μM
Summary of the method: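 HeLa cells were retrovirally transduced with FLAG-GFP (or LIN28) cDNA, puromycin-selected and single-cell cloned. They were then lentivirally given an 8×let-7-site Renilla/HSV-TK firefly cassette and selected with G418 as polyclonal populations. Cells were exposed to up to 100 μM test compound, lysed, and read for dual luciferase with firefly as internal control. Values were normalised to blanks.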

[3] = system: preE-let-7f; experiment: Saturation transfer difference spectroscopy, preE-let-7f; assay type: binding, human; conditions: preE-let-7f alone
[4] = molecular target: LIN28ΔK102 (Homo sapiens, UniProt Q9H9Z2, K102A); experiment: Saturation transfer difference spectroscopy, K102A mutant; assay type: binding; conditions: K102A mutation, compared with LIN28Δ
Summary of the method: (§1)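 Protein was dialysed overnight into 20 mM Bis-Tris pH 6.0, 100 mM NaCl, 10% v/v glycerol-d8, 5 mM DTT and D2O. Test compound was dissolved in DMSO-d6. Samples held 100 μM compound and 5 μM protein in dialysis buffer. STD spectra were collected at 700 MHz, irradiating the macromolecule only at −2 ppm, with a 2 s transfer delay.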

[5] = system: HeLaLIN28B; experiment: let-7-sensitive dual luciferase reporter assay, HeLaLIN28B; assay type: cell-based, human; conditions: LI71 50–100 μM, 48 hr
Summary of the method: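 HeLa clone stably expressing N-FLAG-LIN28B at low level, from retroviral transduction, puromycin selection and single-cell sorting. Cells were lentivirally transduced with the let-7 dual luciferase sensor: LTR-driven Renilla with eight let-7 sites in the 3′ UTR plus HSV-TK firefly control, as a G418-selected polyclonal pool. Cells received test compound or DMSO vehicle, then were lysed for dual luciferase readout normalised to blank samples.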

[6] = molecular target: CSD (residues 16–136) of LIN28 (Homo sapiens, UniProt Q9H9Z2); experiment: Saturation transfer difference spectroscopy, CSD; assay type: binding; conditions: CSD alone
Summary of the method: as §1

CSD (residues 16–136) of LIN28, sequence (Q9H9Z2 16-136): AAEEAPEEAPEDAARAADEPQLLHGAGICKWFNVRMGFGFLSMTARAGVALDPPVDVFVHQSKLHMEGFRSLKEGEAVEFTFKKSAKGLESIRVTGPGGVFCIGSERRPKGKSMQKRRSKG
LIN28ΔK102, sequence (Q9H9Z2 16-187 K102A): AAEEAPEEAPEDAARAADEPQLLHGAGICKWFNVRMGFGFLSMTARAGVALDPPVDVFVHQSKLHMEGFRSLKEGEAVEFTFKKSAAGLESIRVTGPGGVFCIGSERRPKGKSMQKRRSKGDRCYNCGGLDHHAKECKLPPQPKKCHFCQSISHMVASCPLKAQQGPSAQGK

## CCOc1cccc2c1N[C@@H](c1ccc(C(=O)O)cc1)[C@H]1CC=C[C@@H]21 [LI71]
[1]
  Apoptosis: did not increase apoptosis
[2]
  Relative Renilla luciferase activity: did not show an effect
[3]
  Saturation transfer difference peaks: but not preE-let-7f
[4]
  Saturation transfer difference signal: increases the saturation transfer difference signal
[5]
  Relative Renilla luciferase activity: significantly reduce the relative Renilla luciferase activity
[6]
  Saturation transfer difference signals: induces the LI71 saturation transfer difference signals

— article PMC6511231 (Cell reports, 2018)
